Measured values from ChEMBL document CHEMBL5236549, “Discovery of 2-Sulfinyl-Diazabicyclooctane Derivatives, Potential Oral β-Lactamase Inhibitors for Infections Caused by Serine β-Lactamase-Producing Enterobacterales” (J Med Chem, 2021).
pIC50: −log10 of the molar value.

What was measured:
Klebsiella pneumoniae [1] = experiment: Antibacterial activity against Klebsiella pneumoniae SR09603 assessed as inhibition of bacterial growth incubated for 16 to 20 hrs by CLSI based two-fold serial dilution method
Enterobacter cloacae [2] = experiment: Antibacterial activity against Enterobacter cloacae SR200030 assessed as inhibition of bacterial growth incubated for 16 to 24 hrs by CLSI based two-fold serial dilution method; assay type: functional; settings: time 16-24 hrs
Summary of the method: (§1)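 CLSI broth microdilution in cation-adjusted Mueller Hinton broth, twofold serial dilutions, about 5 × 10⁴ cfu/well from OD625, 35 °C for 16−20 h. MIC is the lowest concentration with no visible growth.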

[3] = AUC in monkey at 5 mg/kg,iv by LC/MS/MS analysis; assay type: ADME, organism-based, Macaca mulatta; parameters: dose 5 mg/kg, route iv; settings: rhesus monkey, in vivo
Summary of the method: (§2)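 Plasma of the parent acid measured by LC/MS/MS (methanol precipitation, positive ESI, external standard); oral values follow prodrug dosing (rat fed, dog and monkey fasted). AUC from 0 h to last time point by linear trapezoid; F from oral AUC versus iv AUC of the parent. N = 2 (rat, dog), N = 3 (monkey, mouse).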

Escherichia coli [4] = experiment: Antibacterial activity against Escherichia coli ATCC SR34100 assessed as reduction in bacterial growth by measuring minimum […] concentration incubated for 16 to 24 hrs by CLSI based two-fold serial dilution method; assay type: functional; settings: time 16-24 hrs
Summary of the method: (§3)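 MPC₁ by broth microdilution: twofold serial dilutions of inhibitor in cation-adjusted Mueller Hinton broth containing ceftibuten at 1 μg/mL. Inoculum about 5 × 10⁴ cfu/well final, set from OD625. Incubation at 35 °C for 16−20 h. […] N = 1.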

Klebsiella pneumoniae [5] = experiment: Antibacterial activity against Klebsiella pneumoniae SR100758 assessed as reduction in bacterial growth by measuring minimum […] concentration incubated for 16 to 24 hrs by CLSI based two-fold serial dilution method; assay type: functional; settings: time 16-24 hrs
Summary of the method: (§4)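 Inhibitor twofold serially diluted in cation-adjusted Mueller Hinton broth containing ceftibuten 1 μg/mL. About 5 × 10⁴ cfu/well, 35 °C for 16−20 h. […] N = 1.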

Klebsiella pneumoniae [6] = experiment: Antibacterial activity against Klebsiella pneumoniae ATCC SR201218 assessed as reduction in bacterial growth by measuring minimum […] concentration incubated for 16 to 24 hrs by CLSI based two-fold serial dilution method; assay type: functional; settings: time 16-24 hrs
Summary of the method: as §3

Enterobacter cloacae [7] = experiment: Antibacterial activity against Enterobacter cloacae SR36276 assessed as reduction in bacterial growth by measuring minimum […] concentration incubated for 16 to 20 hrs by CLSI based two-fold serial dilution method; settings: time 16-20 hrs
Escherichia coli [8] = experiment: Antibacterial activity against Escherichia coli ATCC SR09613 assessed as reduction in bacterial growth by measuring minimum […] concentration incubated for 16 to 24 hrs by CLSI based two-fold serial dilution method; assay type: functional; settings: time 16-24 hrs
Summary of the method: as §3

[9] = Total clearance in mouse at 10 mg/kg,iv by LC/MS/MS analysis; assay type: ADME, organism-based; settings: in vivo
Summary of the method: (§5)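 Intravenous dosing (mouse 10, rat 1, dog 5, monkey 5 mg/kg); plasma quantified by LC/MS/MS after methanol precipitation with external standard; AUC by linear trapezoidal approximation; CLtot = dose/AUC.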

[10] = Total clearance in rat at 1 mg/kg,iv by LC/MS/MS analysis; assay type: ADME, organism-based; settings: in vivo
Summary of the method: as §5

Klebsiella pneumoniae [11] = experiment: Antibacterial activity against Klebsiella pneumoniae ATCC SR201218 assessed as inhibition of bacterial growth incubated for 16 to 20 hrs by CLSI based two-fold serial dilution method
[12] = Half life in rat at 1 mg/kg,iv by LC/MS/MS analysis; assay type: ADME, organism-based; settings: in vivo
Summary of the method: (§6)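 After iv dosing, T1/2 taken as ln 2/kel, with kel from the slope of the log concentration–time profile. Plasma levels measured by LC/MS/MS with an external standard.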

Klebsiella pneumoniae [13] = experiment: Antibacterial activity against Klebsiella pneumoniae SR201325 assessed as reduction in bacterial growth by measuring minimum […] concentration incubated for 16 to 24 hrs by CLSI based two-fold serial dilution method; assay type: functional; settings: time 16-24 hrs
Summary of the method: as §4

[14] = Half life in mouse at 10 mg/kg,iv by LC/MS/MS analysis; assay type: ADME, organism-based; settings: in vivo
Summary of the method: as §6

Enterobacter cloacae [15] = experiment: Antibacterial activity against Enterobacter cloacae SR100108 assessed as inhibition of bacterial growth incubated for 16 to 20 hrs by CLSI based two-fold serial dilution method
Klebsiella pneumoniae [16] = experiment: Antibacterial activity against Klebsiella pneumoniae SR09603 assessed as reduction in bacterial growth by measuring minimum […] concentration incubated for 16 to 20 hrs by CLSI based two-fold serial dilution method; settings: time 16-20 hrs
[17] = Stability of the compound in phosphate buffer at pH 7.0 assessed as parent compound remaining at 40 degreeC measured after 16 hrs; assay type: physicochemical; settings: read-out: Stability
Summary of the method: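 Compound held in pH 7.0 phosphate buffer at 40 °C for 16 h; amount remaining reported as %.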

[18] = Inhibition of bacterial beta-lactamase OXA-48 using nitrocefin as substrate incubated for 20 mins; parameters: species or system Bacteria
Summary of the method: (§7)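 Nitrocefin hydrolysis read by absorbance. Enzyme titrated to give about 0.2 absorbance change over the no-enzyme control. Enzyme added to nitrocefin (final 50 μg/mL) plus inhibitor, no preincubation, read after 20 min at 35 °C. IC50 is 50% reduction of hydrolysis. N = 1.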

Klebsiella pneumoniae [19] = experiment: Antibacterial activity against Klebsiella pneumoniae SR200263 assessed as inhibition of bacterial growth incubated for 16 to 24 hrs by CLSI based two-fold serial dilution method; assay type: functional; settings: time 16-24 hrs
Summary of the method: as §1

Escherichia coli [20] = experiment: Antibacterial activity against Escherichia coli ATCC SR34100 assessed as inhibition of bacterial growth incubated for 16 to 20 hrs by CLSI based two-fold serial dilution method
[21] = Inhibition of bacterial beta-lactamase CTX-M-15 using nitrocefin as substrate incubated for 20 mins; parameters: species or system Bacteria
Escherichia coli [22] = experiment: Antibacterial activity against Escherichia coli ATCC SR09613 assessed as inhibition of bacterial growth incubated for 16 to 20 hrs by CLSI based two-fold serial dilution method
[23] = AUC in dog at 5 mg/kg,iv by LC/MS/MS analysis; assay type: ADME, organism-based, Canis lupus familiaris; parameters: dose 5 mg/kg, route iv; settings: in vivo
Summary of the method: as §2

Klebsiella pneumoniae [24] = experiment: Antibacterial activity against Klebsiella pneumoniae SR09635 assessed as inhibition of bacterial growth incubated for 16 to 20 hrs by CLSI based two-fold serial dilution method
Klebsiella pneumoniae [25] = experiment: Antibacterial activity against Klebsiella pneumoniae ATCC BAA1705 assessed as inhibition of bacterial growth incubated for 16 to 20 hrs by CLSI based two-fold serial dilution method
Klebsiella pneumoniae [26] = experiment: Antibacterial activity against Klebsiella pneumoniae SR200487 assessed as inhibition of bacterial growth incubated for 16 to 24 hrs by CLSI based two-fold serial dilution method; assay type: functional; settings: time 16-24 hrs
Summary of the method: as §1

[27] = Inhibition of bacterial beta-lactamase CMY-2 using nitrocefin as substrate incubated for 20 mins; parameters: species or system Bacteria
Summary of the method: as §7

Klebsiella pneumoniae [28] = experiment: Antibacterial activity against Klebsiella pneumoniae ATCC BAA1705 assessed as reduction in bacterial growth by measuring minimum potentiating concentration incubated for 16 to 20 hrs by CLSI based two-fold serial dilution method; settings: time 16-20 hrs

With `C[S@@+]([O-])[C@@H]1CC[C@@H]2CN1C(=O)N2O[C@H](F)C(=O)[O-].[Na+]` the MIC (Klebsiella pneumoniae [1]) was 32 µg/mL, the MIC (Enterobacter cloacae [2]) was > 32 µg/mL and the AUC [3] was 13800 ng·h/mL. For the same molecule, the MPC (Escherichia coli [4]) was 0.125 µg/mL, the MPC (Klebsiella pneumoniae [5]) was 0.25 µg/mL and the MPC (Klebsiella pneumoniae [6]) was 2 µg/mL. For the same molecule, the MPC (Enterobacter cloacae [7]) was 2 µg/mL, the MPC (Escherichia coli [8]) was 0.125 µg/mL and the clearance [9] was 34.7 mL/min/kg. The clearance [10] was 27 mL/min/kg, the MIC (Klebsiella pneumoniae [11]) was > 32 µg/mL and the half-life [12] was 12 min. For the same molecule, the MPC (Klebsiella pneumoniae [13]) was 2 µg/mL, the half-life [14] was 24 min and the MIC (Enterobacter cloacae [15]) was > 32 µg/mL. For the same molecule, the MPC (Klebsiella pneumoniae [16]) was 0.125 µg/mL, the remaining at 16 h [17] was 95% and the pIC50 [18] was 6.35. It also gave an MIC (Klebsiella pneumoniae [19]) of 32 µg/mL, an MIC (Escherichia coli [20]) of 32 µg/mL and a pIC50 [21] of 7.92. The MIC (Escherichia coli [22]) was 32 µg/mL, the AUC [23] was 19400 ng·h/mL and the MIC (Klebsiella pneumoniae [24]) was 32 µg/mL. For the same molecule, the MIC (Klebsiella pneumoniae [25]) was 32 µg/mL, the MIC (Klebsiella pneumoniae [26]) was > 32 µg/mL and the pIC50 [27] was 7.55. The MPC (Klebsiella pneumoniae [28]) was 0.063 µg/mL.
